Experimental data published in ChEMBL document CHEMBL1146122, “Neuropeptide Y (NPY) Y4 receptor selective agonists based on NPY(32-36): development of an anorectic Y4 receptor selective agonist with picomolar affinity” (J Med Chem, 2006).
Positions of bridges follow the written chain, without caps; N, C: chain ends. Non-standard residues stand in square brackets, D forms with d. Residues, ends and D or L forms follow the SMILES beside them. Chains are numbered I, II in the order given. Nva = CCC[C@H](N)C(=O)O

Legend:
[1] = molecular target: T1, Neuropeptide Y receptor type 1 (Homo sapiens, UniProt P25929); assay: Agonist activity at human NPY1 receptor in CHO cells by inhibition of forskolin-stimulated cAMP synthesis; type: functional, cell-based
T1 sequence (P25929 whole entry): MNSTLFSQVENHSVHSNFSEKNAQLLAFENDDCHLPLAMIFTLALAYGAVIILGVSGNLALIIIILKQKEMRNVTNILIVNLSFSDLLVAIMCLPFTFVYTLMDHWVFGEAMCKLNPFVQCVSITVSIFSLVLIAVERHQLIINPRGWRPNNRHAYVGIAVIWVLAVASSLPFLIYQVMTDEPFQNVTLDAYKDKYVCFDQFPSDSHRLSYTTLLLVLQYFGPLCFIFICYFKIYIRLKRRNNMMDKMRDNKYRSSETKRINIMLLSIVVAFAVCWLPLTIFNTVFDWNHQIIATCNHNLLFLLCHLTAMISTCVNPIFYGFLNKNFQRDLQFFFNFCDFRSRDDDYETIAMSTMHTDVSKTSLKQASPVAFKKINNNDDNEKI

[2] = molecular target: T2, Neuropeptide Y receptor type 4 (Homo sapiens, UniProt P50391); assay: Displacement of [125I]hPP from human NPY4 receptor expressed in CHO cells; type: cell-based
Summary of the method: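 Y4 binding used membranes from CHO cells stably expressing cloned human Y4, with 125I-PP as radioligand. Competing peptides were tested over a range of concentrations in 50 mM HEPES pH 7.3, 0.1% BSA, 2.5 mM CaCl2 and 1 mM MgCl2 for 90 min at room temperature. Separation was by filtration and γ-counting. Nonspecific binding was taken with 1 µM PP. Duplicate points, three experiments, nonlinear regression.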

[3] = molecular target: T1, Neuropeptide Y receptor type 1; assay: Displacement of […] from human NPY1 receptor expressed in CHO cells; type: cell-based
Summary of the method: (§1)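 Competition binding on membranes (5-10 µg protein) from CHO cells stably expressing human Y1, Y2 or rat-human hybrid Y5 receptors. Radioligand 0.2 nM 125I-PYY, incubated with a range of peptide concentrations in 50 mM HEPES pH 7.3, 0.1% BSA, 2.5 mM CaCl2 and 1 mM MgCl2 for 90 min at room temperature. Bound ligand separated on PEI-treated glass fibre filters, washed with PBS and γ-counted. 1 µM NPY defined nonspecific binding. Duplicate points, three experiments, nonlinear regression.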

[4] = molecular target: T3, Neuropeptide Y receptor type 2 (Homo sapiens, UniProt P49146); assay: Displacement of […] from human NPY2 receptor expressed in CHO cells; type: cell-based; summary of the method: as §1
T3 sequence (P49146 whole entry): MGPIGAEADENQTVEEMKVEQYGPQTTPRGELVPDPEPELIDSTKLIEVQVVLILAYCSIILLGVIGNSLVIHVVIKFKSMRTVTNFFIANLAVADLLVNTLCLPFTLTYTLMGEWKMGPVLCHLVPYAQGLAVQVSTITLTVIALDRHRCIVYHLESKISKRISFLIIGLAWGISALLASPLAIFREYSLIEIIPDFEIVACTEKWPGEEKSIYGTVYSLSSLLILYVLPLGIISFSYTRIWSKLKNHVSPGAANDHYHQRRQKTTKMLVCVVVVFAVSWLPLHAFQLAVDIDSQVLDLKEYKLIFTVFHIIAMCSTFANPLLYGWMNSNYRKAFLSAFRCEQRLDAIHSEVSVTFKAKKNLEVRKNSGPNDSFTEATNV

[5] = Displacement of […] from rat-human hybrid NPY5 receptor expressed in CHO cells; type: cell-based; summary of the method: as §1
[6] = molecular target: T2, Neuropeptide Y receptor type 4; assay: Agonist activity at human NPY4 receptor in CHO cells by inhibition of forskolin-stimulated cAMP synthesis
Homo sapiens [7] = species: Homo sapiens; assay: Selectivity for human NPY4 over NPY1 receptor
Homo sapiens [8] = species: Homo sapiens; assay: Selectivity for human NPY4 over NPY2 receptor
[9] = Selectivity for human NPY4 over rat-human hybrid NPY5 receptor
[10] = molecular target: T4, Neuropeptide Y receptor type 1 (Homo sapiens) (UniProt P25929); assay: Antagonist activity against human NPY1 receptor in CHO cells by inhibition of forskolin-stimulated cAMP synthesis; type: functional, cell-based
T4 sequence (whole entry): T1 sequence (P25929 whole entry)

T2 sequence (P50391 whole entry): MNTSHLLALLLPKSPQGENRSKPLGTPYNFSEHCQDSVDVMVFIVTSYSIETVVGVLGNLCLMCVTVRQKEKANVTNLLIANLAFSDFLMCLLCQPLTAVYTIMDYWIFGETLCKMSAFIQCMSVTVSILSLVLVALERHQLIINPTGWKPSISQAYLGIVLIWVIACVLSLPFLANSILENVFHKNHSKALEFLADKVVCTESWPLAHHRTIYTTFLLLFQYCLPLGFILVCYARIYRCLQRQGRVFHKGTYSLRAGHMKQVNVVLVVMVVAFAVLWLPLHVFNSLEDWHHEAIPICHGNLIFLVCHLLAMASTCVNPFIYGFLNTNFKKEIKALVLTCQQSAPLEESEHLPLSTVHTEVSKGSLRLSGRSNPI

Compound | EC50 [1] | Ki [2] | Ki [3] | Ki [4] | EC50 [6] | Selectivity ratio (Homo sapiens [7]) | Selectivity ratio (Homo sapiens [8]) | Selectivity ratio [9] | Kb [10] | Ki [5]
CCC[C@H](NC(=O)[C@H](CCCN=C(N)N)NC(=O)[C@H](Cc1c[nH]c2ccccc12)NC(=O)[C@@H](N)CC[C@H](N)C(=O)N[C@@H](Cc1c[nH]c2ccccc12)C(=O)N[C@@H](CCCN=C(N)N)C(=O)N[C@@H](CCC)C(=O)N[C@@H](CCCN=C(N)N)C(=O)N[C@@H](Cc1ccc(O)cc1)C(N)=O)C(=O)N[C@@H](CCCN=C(N)N)C(=O)N[C@@H](Cc1ccc(O)cc1)C(N)=O |  | 4.2 nM | 140 nM | 360 nM | 460 nM | 34 | 85 | 78 |  | 330 nM
CCC[C@H](NC(=O)[C@H](CCCN=C(N)N)NC(=O)[C@H](Cc1c[nH]c2ccccc12)NC(=O)[C@H](Cc1ccc(O)cc1)NC(=O)[C@H](CCCN=C(N)N)NC(=O)[C@H](CCC)NC(=O)[C@H](CCCN=C(N)N)NC(=O)[C@@H](N)Cc1c[nH]c2ccccc12)C(=O)N[C@@H](CCCN=C(N)N)C(=O)N[C@@H](Cc1ccc(O)cc1)C(N)=O (H-WR[Nva]RYWR[Nva]RY-NH2) |  | 5.3 nM | 220 nM | 1050 nM | 290 nM | 50 | 200 | 50 | 320 nM | 250 nM
CCC[C@H](NC(=O)[C@H](CCCN=C(N)N)NC(=O)[C@H](Cc1c[nH]c2ccccc12)NC(=O)[C@@H](N)CSSC[C@H](N)C(=O)N[C@@H](Cc1c[nH]c2ccccc12)C(=O)N[C@@H](CCCN=C(N)N)C(=O)N[C@@H](CCC)C(=O)N[C@@H](CCCN=C(N)N)C(=O)N[C@@H](Cc1ccc(O)cc1)C(N)=O)C(=O)N[C@@H](CCCN=C(N)N)C(=O)N[C@@H](Cc1ccc(O)cc1)C(N)=O (I: H-CWR[Nva]RY-NH2 / II: H-CWR[Nva]RY-NH2; disulfide I:1-II:1) |  |  |  |  |  | 10 | 110 | 30 | 1730 nM | 770 nM
CCC[C@H](NC(=O)[C@H](CCCNC(=N)N)NC(=O)[C@H](Cc1c[nH]c2ccccc12)NC(=O)[C@@H](N)CSSC[C@H](N)C(=O)N[C@@H](Cc1c[nH]c2ccccc12)C(=O)N[C@@H](CCCNC(=N)N)C(=O)N[C@@H](CCC)C(=O)N[C@@H](CCCNC(=N)N)C(=O)N[C@@H](Cc1ccc(O)cc1)C(N)=O)C(=O)N[C@@H](CCCNC(=N)N)C(=O)N[C@@H](Cc1ccc(O)cc1)C(N)=O (I: H-CWR[Nva]RY-NH2 / II: H-CWR[Nva]RY-NH2; disulfide I:1-II:1) |  | 30 nM | 340 nM | > 3000 nM | 570 nM |  |  |  |  | 
CCC[C@H](NC(=O)[C@H](CCCN=C(N)N)NC(=O)[C@H](Cc1c[nH]c2ccccc12)NC(=O)[C@@H](N)CCC[C@H](N)C(=O)N[C@@H](Cc1c[nH]c2ccccc12)C(=O)N[C@@H](CCCN=C(N)N)C(=O)N[C@@H](CCC)C(=O)N[C@@H](CCCN=C(N)N)C(=O)N[C@@H](Cc1ccc(O)cc1)C(N)=O)C(=O)N[C@@H](CCCN=C(N)N)C(=O)N[C@@H](Cc1ccc(O)cc1)C(N)=O (stereo in doubt; 2A) [listing 1 of 2 here] |  | 4.3 nM | 120 nM | 310 nM | 200 nM |  |  |  |  | 2160 nM
CCC[C@H](NC(=O)[C@H](CCCN=C(N)N)NC(=O)[C@H](Cc1c[nH]c2ccccc12)NC(=O)[C@@H](N)CCC[C@H](N)C(=O)N[C@@H](Cc1c[nH]c2ccccc12)C(=O)N[C@@H](CCCN=C(N)N)C(=O)N[C@@H](CCC)C(=O)N[C@@H](CCCN=C(N)N)C(=O)N[C@@H](Cc1ccc(O)cc1)C(N)=O)C(=O)N[C@@H](CCCN=C(N)N)C(=O)N[C@@H](Cc1ccc(O)cc1)C(N)=O (stereo in doubt; 2A) [listing 2 of 2 here] |  |  |  |  |  | 30 | 70 | 500 |  | 
CCC[C@H](NC(=O)[C@H](CCCN=C(N)N)NC(=O)[C@H](Cc1c[nH]c2ccccc12)NC(=O)[C@@H](N)CCC[C@H](N)C(=O)N[C@@H](Cc1c[nH]c2ccccc12)C(=O)N[C@@H](CCCN=C(N)N)C(=O)N[C@@H](CCC)C(=O)N[C@@H](CCCN=C(N)N)C(=O)N[C@@H](Cc1ccc(O)cc1)C(N)=O)C(=O)N[C@@H](CCCN=C(N)N)C(=O)N[C@@H](Cc1ccc(O)cc1)C(N)=O (stereo in doubt; 2B) [listing 1 of 2 here] |  | 4.1 nM | 140 nM | 260 nM | 220 nM |  |  |  |  | 2280 nM
CCC[C@H](NC(=O)[C@H](CCCN=C(N)N)NC(=O)[C@H](Cc1c[nH]c2ccccc12)NC(=O)[C@@H](N)CCC[C@H](N)C(=O)N[C@@H](Cc1c[nH]c2ccccc12)C(=O)N[C@@H](CCCN=C(N)N)C(=O)N[C@@H](CCC)C(=O)N[C@@H](CCCN=C(N)N)C(=O)N[C@@H](Cc1ccc(O)cc1)C(N)=O)C(=O)N[C@@H](CCCN=C(N)N)C(=O)N[C@@H](Cc1ccc(O)cc1)C(N)=O (stereo in doubt; 2B) [listing 2 of 2 here] |  |  |  |  |  | 40 | 60 | 550 |  | 

Now from value to compound, other results behind:

EC50 [1] | Ki [2] | Ki [3] | Ki [4] | EC50 [6] | Selectivity ratio (Homo sapiens [7]) | Selectivity ratio (Homo sapiens [8]) | Selectivity ratio [9] | Kb [10] | Compound | Ki [5]
240 nM | 0.05 nM | 7.5 nM | 890 nM | 14.8 nM |  |  |  |  | CC(C)C[C@H](NC(=O)[C@H](CCCN=C(N)N)NC(=O)[C@H](Cc1ccc(O)cc1)NC(=O)[C@@H](N)CCCC[C@H](N)C(=O)N[C@@H](Cc1ccc(O)cc1)C(=O)N[C@@H](CCCN=C(N)N)C(=O)N[C@@H](CC(C)C)C(=O)N[C@@H](CCCN=C(N)N)C(=O)N[C@@H](Cc1ccc(O)cc1)C(N)=O)C(=O)N[C@@H](CCCN=C(N)N)C(=O)N[C@@H](Cc1ccc(O)cc1)C(N)=O | > 1000 nM
 | 4.1 nM | 90 nM | 390 nM | 430 nM |  |  |  |  | CCC[C@H](NC(=O)[C@H](CCCN=C(N)N)NC(=O)[C@H](Cc1c[nH]c2ccccc12)NC(=O)[C@@H](N)CCCC[C@H](N)C(=O)N[C@@H](Cc1c[nH]c2ccccc12)C(=O)N[C@@H](CCCN=C(N)N)C(=O)N[C@@H](CCC)C(=O)N[C@@H](CCCN=C(N)N)C(=O)N[C@@H](Cc1ccc(O)cc1)C(N)=O)C(=O)N[C@@H](CCCN=C(N)N)C(=O)N[C@@H](Cc1ccc(O)cc1)C(N)=O (stereo in doubt; 4A) [listing 1 of 2 here] | 120 nM
 |  |  |  |  | 20 | 100 | 30 |  | CCC[C@H](NC(=O)[C@H](CCCN=C(N)N)NC(=O)[C@H](Cc1c[nH]c2ccccc12)NC(=O)[C@@H](N)CCCC[C@H](N)C(=O)N[C@@H](Cc1c[nH]c2ccccc12)C(=O)N[C@@H](CCCN=C(N)N)C(=O)N[C@@H](CCC)C(=O)N[C@@H](CCCN=C(N)N)C(=O)N[C@@H](Cc1ccc(O)cc1)C(N)=O)C(=O)N[C@@H](CCCN=C(N)N)C(=O)N[C@@H](Cc1ccc(O)cc1)C(N)=O (stereo in doubt; 4A) [listing 2 of 2 here] | 
 |  |  |  |  | 40 | 270 | 140 |  | CCC[C@H](NC(=O)[C@H](CCCN=C(N)N)NC(=O)[C@H](Cc1c[nH]c2ccccc12)NC(=O)[C@@H](N)CCCC[C@H](N)C(=O)N[C@@H](Cc1c[nH]c2ccccc12)C(=O)N[C@@H](CCCN=C(N)N)C(=O)N[C@@H](CCC)C(=O)N[C@@H](CCCN=C(N)N)C(=O)N[C@@H](Cc1ccc(O)cc1)C(N)=O)C(=O)N[C@@H](CCCN=C(N)N)C(=O)N[C@@H](Cc1ccc(O)cc1)C(N)=O (stereo in doubt; 4B) | 
